Data as given in ChEMBL document CHEMBL1221173, “Dynamic imaging of protease activity with fluorescently quenched activity-based probes” (Nat Chem Biol, 2005).
Activity calls are given as the source filed them. No cut-off for these calls is given here.

Legend:
[1] = biological target: Cathepsin B (Bos taurus) (UniProt P07688); assay: Inhibition of bovine cathepsin B using Z-RR-AMC substrate assessed as inhibition association constant by fluorimetric assay
Outline: (§1)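 Cathepsin B or L (1 nM final) with inhibitor at 10–2,000 nM plus 10 µM substrate (Z-RR-AMC for B, Km 114 µM; Z-FR-AMC for L, Km 7.1 µM), 3.5% DMSO. AMC fluorescence (Ex 370/Em 460 nm) read continuously for 30 min. k_app from inhibition curves converted to k_ass = k_app(1+[S]/K_M).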

[2] = biological target: Cathepsin B (Mus musculus) (UniProt P10605); assay: Binding affinity to cathepsin B in mouse NIH/3T3 cells assessed as protein labeling at 1 uM after 30 mins using SDS-PAGE and Typhoon laser flatbed canning method; format: cell-based; details: NIH3T3
Outline: (§2)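 NIH-3T3 monolayers seeded one day before. Pretreated 1 h with JPM-OEt (50 µM) or 0.1% DMSO, then probe added to medium at pH 7.4 (final DMSO 0.2%) for the indicated times. Cells PBS-washed and lysed in SDS sample buffer, then boiled. Equal protein run on 12% SDS-PAGE, gel scanned at Ex/Em 532/580 nm.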

[3] = Cytotoxicity against mouse NIH/3T3 cells; format: cell-based; details: nih3t3
[4] = biological target: Cathepsin B (Mus musculus) (UniProt P10605); assay: Binding affinity to cathepsin B in mouse NIH/3T3 cells monolayers assessed as protein labeling at 1 uM after 4 to 5 hrs by fluorescence microscopy; format: cell-based; details: NIH3T3
Outline: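 Live NIH-3T3 cells on glass coverslips, pretreated 1 h with JPM-OEt (50 µM) or 0.1% DMSO. Probe (1 µM) added to growth medium, pH 7.4, for 4–5 h. Moved to phenol red-free medium with LysoTracker (50 nM final) for lysosome co-localization, then imaged by inverted fluorescence microscopy. Some cells first washed 3 h in medium with JPM-OEt or DMSO.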

[5] = Binding affinity to recombinant cathepsin X assessed as protein labeling at 0.1 to 10 uM after 30 mins using SDS-PAGE and Typhoon laser flatbed canning method
[6] = biological target: Cathepsin B (Homo sapiens) (UniProt P07858); assay: Binding affinity to cathepsin B in human MCF10A cells grown on reconstituted basement membrane exposed to 1 uM compounds assessed as protein labeling after 3 days by confocal fluorescence microscopy; details: MCF-10A
[7] = biological target: T1, Procathepsin L (Mus musculus) (UniProt P06797); assay: Binding affinity to cathepsin L in mouse NIH/3T3 cells assessed as protein labeling at 1 uM after 30 mins using SDS-PAGE and Typhoon laser flatbed canning method; format: cell-based; details: NIH3T3; outline: as §2
T1 sequence (whole entry): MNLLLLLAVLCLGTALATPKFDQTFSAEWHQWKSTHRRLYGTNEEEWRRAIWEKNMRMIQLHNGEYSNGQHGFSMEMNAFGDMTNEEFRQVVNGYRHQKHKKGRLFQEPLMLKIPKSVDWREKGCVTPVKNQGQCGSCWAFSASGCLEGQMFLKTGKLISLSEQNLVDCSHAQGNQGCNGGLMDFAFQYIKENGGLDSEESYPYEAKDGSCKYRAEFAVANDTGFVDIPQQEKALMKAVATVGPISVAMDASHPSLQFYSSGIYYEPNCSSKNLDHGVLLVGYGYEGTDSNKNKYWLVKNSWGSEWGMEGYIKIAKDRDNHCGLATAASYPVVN

[8] = biological target: Cathepsin S (Homo sapiens) (UniProt P25774); assay: Binding affinity to recombinant cathepsin S assessed as protein labeling at 0.1 to 10 uM after 30 mins using SDS-PAGE and Typhoon laser flatbed canning method
[9] = biological target: Procathepsin L (Homo sapiens) (UniProt P07711); assay: Binding affinity to human recombinant cathepsin L assessed as protein labeling at 0.1 to 10 uM after 30 mins using SDS-PAGE and Typhoon laser flatbed canning method
Outline: (§3)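 Recombinant enzyme (cathepsin B, bovine, 0.4 µg; cathepsin L, human, 0.7 µg) in pH 5.5 acetate buffer (50 mM acetate, 2 mM DTT, 5 mM MgCl₂). Optional 30 min pretreatment at 25 °C with general papain-family inhibitor JPM-OEt (25 µM), or DMSO. Probe at increasing concentrations for 30 min. Stopped with SDS sample buffer, SDS-PAGE, gel fluorescence scanned.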

[10] = biological target: Procathepsin L (Homo sapiens) (UniProt P07711); assay: Inhibition of human cathepsin L using Z-FR-AMC substrate assessed as inhibition association constant by fluorimetric assay; outline: as §1
[11] = biological target: Procathepsin L (Homo sapiens) (UniProt P07711); assay: Binding affinity to cathepsin L in human MCF10A cells grown on reconstituted basement membrane exposed to 1 uM compounds assessed as protein labeling after 3 days by confocal fluorescence microscopy; details: MCF-10A
[12] = biological target: Cathepsin B (Homo sapiens) (UniProt P07858); assay: Binding affinity to cathepsin B in 8 day old human MCF10A cells grown on reconstituted basement membrane assessed as protein labeling exposed to 1 uM for 3 hrs followed by washing overnight with growth media by confocal fluorescence microscopy; format: cell-based; details: MCF-10A
Outline: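 Day 8 three-dimensional MCF-10A cultures on reconstituted basement membrane, grown without probe. Treated with 1 µM probe for 3 h in assay medium (2% horse serum, 5 ng/ml EGF), washed overnight, then cold-methanol fixed. Immunostained overnight at 4 °C with rabbit anti-human cathepsin B, then secondary antibody and DAPI. Imaged by confocal microscopy.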

[13] = biological target: Cathepsin B (Bos taurus) (UniProt P07688); assay: Binding affinity to bovine recombinant cathepsin B assessed as protein labeling at 0.1 to 10 uM after 30 mins using SDS-PAGE and Typhoon laser flatbed canning method; outline: as §3

Sequence of Procathepsin L (Homo sapiens) (P07711 114-333 limits assumed): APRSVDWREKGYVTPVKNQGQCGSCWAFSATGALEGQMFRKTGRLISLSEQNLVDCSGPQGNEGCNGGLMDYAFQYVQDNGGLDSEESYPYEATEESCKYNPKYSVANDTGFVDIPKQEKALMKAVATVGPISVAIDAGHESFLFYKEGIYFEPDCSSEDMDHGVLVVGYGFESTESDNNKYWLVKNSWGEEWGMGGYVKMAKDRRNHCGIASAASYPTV
Sequence of Cathepsin B (Mus musculus) (P10605 80-333 limits assumed): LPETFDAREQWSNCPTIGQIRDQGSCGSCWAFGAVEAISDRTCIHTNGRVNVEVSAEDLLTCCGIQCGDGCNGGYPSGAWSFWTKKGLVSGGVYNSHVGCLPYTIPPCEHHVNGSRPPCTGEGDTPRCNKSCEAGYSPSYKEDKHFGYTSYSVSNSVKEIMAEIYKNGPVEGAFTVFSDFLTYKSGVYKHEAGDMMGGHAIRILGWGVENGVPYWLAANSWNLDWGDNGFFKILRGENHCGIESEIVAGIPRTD
Sequence of Cathepsin S (Homo sapiens) (P25774 115-331 limits assumed): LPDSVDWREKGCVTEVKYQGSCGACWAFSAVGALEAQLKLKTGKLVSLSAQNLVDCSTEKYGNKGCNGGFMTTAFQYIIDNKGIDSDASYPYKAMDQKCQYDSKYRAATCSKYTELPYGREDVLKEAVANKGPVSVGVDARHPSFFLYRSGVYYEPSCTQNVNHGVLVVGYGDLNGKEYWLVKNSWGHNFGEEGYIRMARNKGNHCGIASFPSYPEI

COc1ccc(-c2ccc3n2[B-](F)(F)[N+]2=C(C)C(CCC(=O)NCCCCCC(=O)NCCCC[C@@H](NC(=O)[C@@H](Cc4ccccc4)NC(=O)OCc4ccccc4)C(=O)COC(=O)c4c(C)cccc4C)=C(C)C2=C3)cc1
INH [1]: 1260 M⁻¹ s⁻¹
Activity [2]: Active
Activity [3]: Non-toxic
Activity [4]: Active
Activity [5]: Active
Activity [6]: Active
Activity [7]: Active
Activity [8]: Active
Activity [9]: Active
INH [10]: 2580 M⁻¹ s⁻¹
Activity [11]: Active
Activity [12]: Active
Activity [13]: Active

COc1ccc(-c2ccc3n2[B-](F)(F)[N+]2=C(C)C(CCC(=O)NCCCCCC(=O)NCCCC[C@@H](NC(=O)[C@@H](Cc4ccccc4)NC(=O)OC(C)(C)C)C(=O)COC(=O)c4c(C)cccc4C)=C(C)C2=C3)cc1
INH [1]: 212 M⁻¹ s⁻¹
INH [10]: 1180 M⁻¹ s⁻¹

COc1ccc(-c2ccc3n2[B-](F)(F)[N+]2=C(C)C(CCC(=O)NCCCCCC(=O)NCCCC[C@@H](NC(=O)[C@H](N)Cc4ccccc4)C(=O)COC(=O)c4c(C)cccc4C)=C(C)C2=C3)cc1
INH [1]: 38500 M⁻¹ s⁻¹
INH [10]: 296000 M⁻¹ s⁻¹

COc1ccc(-c2ccc3n2[B-](F)(F)[N+]2=C(C)C(CCC(=O)NCCCCCC(=O)NCCCC[C@@H](NC(=O)[C@@H](Cc4ccccc4)NC(=O)OCc4ccccc4)C(=O)COC(=O)CNC(=O)C4CCN(S(=O)(=O)c5ccccc5-c5c6cc/c(=[N+](/C)c7ccccc7)cc-6oc6cc(Nc7ccccc7)ccc56)CC4)=C(C)C2=C3)cc1
INH [1]: 275 M⁻¹ s⁻¹
Activity [2]: inactive
Activity [3]: Non-toxic
Activity [4]: Active
Activity [5]: Active
Activity [6]: Active
Activity [7]: Active
Activity [8]: Active
Activity [9]: Active
INH [10]: 7000 M⁻¹ s⁻¹
Activity [11]: Active
Activity [13]: Active
